Results as given in ChEMBL document CHEMBL1144497 (Bioorg Med Chem, 2007).
Converted amounts (≈) assume the structure as drawn.

Assays:
[1] = Solubility in sodium phosphate buffer at pH 7.4; assay type: physicochemical
[2] = Solubility in oil; assay type: physicochemical
Cocaine esterase = molecular target: T1, Cocaine esterase (Homo sapiens, UniProt O00748); assay: Activity of human recombinant carboxylesterase 2 assessed as AUDA hydrolysis; design: concentration or dose not given beside the values
T1 sequence (O00748 whole entry): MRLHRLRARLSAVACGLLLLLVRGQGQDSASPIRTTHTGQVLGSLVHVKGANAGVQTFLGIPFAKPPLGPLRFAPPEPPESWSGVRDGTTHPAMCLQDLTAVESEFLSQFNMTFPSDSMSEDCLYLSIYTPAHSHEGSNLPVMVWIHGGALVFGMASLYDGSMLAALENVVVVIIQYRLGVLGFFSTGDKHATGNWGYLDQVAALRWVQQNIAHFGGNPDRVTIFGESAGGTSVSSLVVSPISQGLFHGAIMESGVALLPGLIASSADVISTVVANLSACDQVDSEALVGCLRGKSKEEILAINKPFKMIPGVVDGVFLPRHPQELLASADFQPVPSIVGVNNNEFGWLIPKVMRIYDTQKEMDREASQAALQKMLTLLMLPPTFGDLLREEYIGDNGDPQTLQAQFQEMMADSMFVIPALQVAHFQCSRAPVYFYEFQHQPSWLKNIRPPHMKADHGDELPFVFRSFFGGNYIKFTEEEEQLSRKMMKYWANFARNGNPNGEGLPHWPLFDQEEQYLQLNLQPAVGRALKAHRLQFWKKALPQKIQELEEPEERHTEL
In short: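 Ester (100 μM) was incubated with purified baculovirus-expressed human carboxylesterase (hCE-1 or hCE-2, 5 μg; 333 nM) in 0.1 M sodium phosphate pH 7.4 at 37°C. Sampling was at 0, 30 and 60 min, with 60 min reported. Percent free acid (AUDA) formed was measured by LC-MS/MS. Values are averages of three separate measurements.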

[3] = molecular target: T2, Bifunctional epoxide hydrolase 2 (Homo sapiens, UniProt P34913); assay: Inhibition of human soluble epoxide hydrolase by fluorescent based assay
T2 sequence (P34913 whole entry): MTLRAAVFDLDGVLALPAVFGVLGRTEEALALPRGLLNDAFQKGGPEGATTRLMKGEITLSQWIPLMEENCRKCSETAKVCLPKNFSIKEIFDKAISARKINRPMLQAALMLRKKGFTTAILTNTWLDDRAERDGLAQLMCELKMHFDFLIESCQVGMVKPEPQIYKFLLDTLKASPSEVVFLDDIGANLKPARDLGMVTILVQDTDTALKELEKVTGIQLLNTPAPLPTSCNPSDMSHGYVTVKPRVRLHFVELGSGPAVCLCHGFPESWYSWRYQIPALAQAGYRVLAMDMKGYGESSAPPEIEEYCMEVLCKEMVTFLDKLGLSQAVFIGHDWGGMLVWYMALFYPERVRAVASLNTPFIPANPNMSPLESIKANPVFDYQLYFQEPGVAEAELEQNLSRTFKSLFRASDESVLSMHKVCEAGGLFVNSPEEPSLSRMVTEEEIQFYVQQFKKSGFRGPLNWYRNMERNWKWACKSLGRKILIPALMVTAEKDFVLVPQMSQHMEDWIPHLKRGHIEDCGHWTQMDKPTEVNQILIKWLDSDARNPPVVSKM

Mus musculus [4] = assay: AUC in Swiss Webster mouse at 5 mg/kg, po; assay type: ADME, organism-based, Plasma; design: dose 5 mg/kg, route oral; details: in vivo
In short: (§1)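 Male Swiss Webster mice, 7 weeks old, dosed by oral gavage at 5 mg/kg in olive oil. AUDA was measured in blood by LC-MS/MS. Cmax, AUC to terminal time and T1/2 were calculated from AUDA blood concentrations.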

Mus musculus [5] = assay: Cmax in Swiss Webster mouse at 5 mg/kg, po; assay type: ADME, organism-based; design: dose 5 mg/kg, route oral; details: in vivo; in short: as §1
Liver carboxylesterase 1 = molecular target: T3, Liver carboxylesterase 1 (Homo sapiens, UniProt P23141); assay: Activity of human recombinant carboxylesterase 1 assessed as AUDA hydrolysis; design: scale not given: the % may be the effect or the level left
T3 sequence (P23141 whole entry): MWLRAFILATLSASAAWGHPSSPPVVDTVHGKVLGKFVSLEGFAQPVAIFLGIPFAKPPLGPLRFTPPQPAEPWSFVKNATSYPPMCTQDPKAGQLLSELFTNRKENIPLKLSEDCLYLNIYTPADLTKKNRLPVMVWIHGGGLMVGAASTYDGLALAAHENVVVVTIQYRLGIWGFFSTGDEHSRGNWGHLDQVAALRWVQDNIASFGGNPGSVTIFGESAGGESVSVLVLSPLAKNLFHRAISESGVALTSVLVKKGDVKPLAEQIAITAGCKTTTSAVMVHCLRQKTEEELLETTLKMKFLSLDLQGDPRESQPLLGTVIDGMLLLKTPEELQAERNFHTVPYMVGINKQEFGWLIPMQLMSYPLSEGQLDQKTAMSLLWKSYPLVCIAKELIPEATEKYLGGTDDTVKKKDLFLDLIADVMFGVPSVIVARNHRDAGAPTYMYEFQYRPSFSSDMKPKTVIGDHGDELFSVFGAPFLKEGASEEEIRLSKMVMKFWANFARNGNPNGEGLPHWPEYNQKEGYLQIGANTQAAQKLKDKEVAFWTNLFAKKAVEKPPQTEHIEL

[6] = molecular target: T4, Bifunctional epoxide hydrolase 2 (Mus musculus, UniProt P34914); assay: Inhibition of mouse soluble epoxide hydrolase by spectrometric based assay
T4 sequence (P34914 whole entry): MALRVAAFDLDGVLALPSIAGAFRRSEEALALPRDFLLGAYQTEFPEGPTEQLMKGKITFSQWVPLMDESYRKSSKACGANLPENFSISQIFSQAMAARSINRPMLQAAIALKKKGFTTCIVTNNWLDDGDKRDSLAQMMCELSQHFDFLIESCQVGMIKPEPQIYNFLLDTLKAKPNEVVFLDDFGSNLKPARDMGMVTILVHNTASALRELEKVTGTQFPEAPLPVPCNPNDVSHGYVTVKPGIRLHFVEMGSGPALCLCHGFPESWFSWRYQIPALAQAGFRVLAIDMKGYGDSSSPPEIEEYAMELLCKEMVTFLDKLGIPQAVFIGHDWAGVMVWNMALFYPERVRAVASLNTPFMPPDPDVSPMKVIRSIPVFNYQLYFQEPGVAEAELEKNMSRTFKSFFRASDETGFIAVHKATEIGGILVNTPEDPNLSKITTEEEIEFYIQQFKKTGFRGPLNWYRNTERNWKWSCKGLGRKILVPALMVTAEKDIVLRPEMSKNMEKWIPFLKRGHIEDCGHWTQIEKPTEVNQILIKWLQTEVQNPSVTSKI

[7] = molecular target: T2, Bifunctional epoxide hydrolase 2; assay: Inhibition of human soluble epoxide hydrolase by spectrometric based assay
Mus musculus [8] = assay: Half life in Swiss Webster mouse at 5 mg/kg, po; assay type: ADME, organism-based; design: dose 5 mg/kg, route oral; details: in vivo

Which solubility [1] does the source give for CC(C)COC(=O)CCCCCCCCCCCNC(=O)NC12CC3CC(CC(C3)C1)C2 here?
Its solubility is 1.7 µg/mL (≈ 3.79 µM).

And the solubility [2]?
The solubility was 17000 µg/mL (≈ 37900 µM).

What about the Activity (Cocaine esterase) of the same compound?
The Activity was 33%.

And the IC50 [3]?
Its IC50 is 1.2 nM.

And the AUC (Mus musculus [4])?
The AUC was 110 ng·h/mL.

What about the Cmax (Mus musculus [5]) of the same compound?
The Cmax was 42.9 ng/mL.

What about the Activity (Liver carboxylesterase 1) of the same compound?
The Activity was 55%.

With CCCCCCCCC(NC(=O)CCCCCCCCCCCNC(=O)NC12CC3CC(CC(C3)C1)C2)C(=O)N[C@H]1O[C@@H](CO)[C@H](O)[C@@H](O)[C@@H]1O (stereo partly drawn) as the compound, how does the solubility [1] read?
Its solubility is 38 µg/mL (≈ 52.6 µM).

And the solubility [2]?
Its solubility is 2000 µg/mL (≈ 2770 µM).

And the IC50 [3]?
Its IC50 is 7.5 nM.

And the IC50 [6]?
The IC50 was 50 nM.

What about the IC50 [7] of the same compound?
Its IC50 is 100 nM.

For CC(C)OC(=O)CCCCCCCCCCCNC(=O)NC12CC3CC(CC(C3)C1)C2, which solubility [1] is on record?
Its solubility is 7 µg/mL (≈ 16.1 µM).

What about the solubility [2] of the same compound?
Its solubility is 12000 µg/mL (≈ 27600 µM).

What about the t1/2 (Mus musculus [8]) of the same compound?
Its t1/2 is 1.9 h.

And the Activity (Cocaine esterase)?
Its Activity is 39%.

What about the IC50 [3] of the same compound?
Its IC50 is 1.1 nM.

What about the AUC (Mus musculus [4]) of the same compound?
Its AUC is 84 ng·h/mL.

And the Cmax (Mus musculus [5])?
Its Cmax is 29.6 ng/mL.

What about the Activity (Liver carboxylesterase 1) of the same compound?
Its Activity is 72%.

For CS(=O)(=O)NC(=O)CCCCCCCCCCCNC(=O)NC12CC3CC(CC(C3)C1)C2, which solubility [1] is on record?
The solubility was 10 µg/mL (≈ 21.3 µM).

Which solubility [1] does the source give for CCC(C)OC(=O)CCCCCCCCCCCNC(=O)NC12CC3CC(CC(C3)C1)C2 (stereo not drawn) here?
The solubility was 5 µg/mL (≈ 11.1 µM).

What about the solubility [2] of the same compound?
The solubility was 27000 µg/mL (≈ 60200 µM).

And the t1/2 (Mus musculus [8])?
The t1/2 was 3.8 h.

What about the Activity (Cocaine esterase) of the same compound?
Its Activity is 26%.

What about the IC50 [3] of the same compound?
Its IC50 is 0.7 nM.

And the AUC (Mus musculus [4])?
The AUC was 47 ng·h/mL.

What about the Cmax (Mus musculus [5]) of the same compound?
Its Cmax is 13.1 ng/mL.

For O=C(O)CCCCCCCCCCCNC(=O)NC12CC3CC(CC(C3)C1)C2, which solubility [1] is on record?
The solubility was 35 µg/mL (≈ 89.2 µM).

What about the solubility [2] of the same compound?
Its solubility is 5000 µg/mL (≈ 12700 µM).

What about the t1/2 (Mus musculus [8]) of the same compound?
The t1/2 was 2.3 h.

What about the Activity (Cocaine esterase) of the same compound?
The Activity was 100%.

And the AUC (Mus musculus [4])?
The AUC was 87 ng·h/mL.

And the Cmax (Mus musculus [5])?
The Cmax was 26.9 ng/mL.

And the Activity (Liver carboxylesterase 1)?
Its Activity is 100%.

Which IC50 [3] does the source give for CCOC(=O)CCCCCCCCCCCNC(=O)NC12CC3CC(CC(C3)C1)C2 here?
The IC50 was 1.6 nM.

Which IC50 [3] does the source give for C=CCOC(=O)CCCCCCCCCCCNC(=O)NC12CC3CC(CC(C3)C1)C2 here?
Its IC50 is 1 nM.

What does the source list for O=C(CCCCCCCCCCCNC(=O)NC12CC3CC(CC(C3)C1)C2)NCC(=O)N[C@H]1O[C@@H](CO)[C@H](O)[C@@H](O)[C@@H]1O?
IC50 [3]: 7.6 nM; IC50 [6]: 50 nM; IC50 [7]: 220 nM

With O=C(NCCCCCCCCCCCC(=O)OCc1ccccc1)NC12CC3CC(CC(C3)C1)C2 as the compound, how does the IC50 [3] read?
The IC50 was 2 nM.

Which IC50 [3] does the source give for C#CCOC(=O)CCCCCCCCCCCNC(=O)NC12CC3CC(CC(C3)C1)C2 here?
Its IC50 is 1.8 nM.

For COC(=O)CCCCCCCCCCCNC(=O)NC12CC3CC(CC(C3)C1)C2, which IC50 [3] is on record?
Its IC50 is 2.3 nM.

For CCCOC(=O)CCCCCCCCCCCNC(=O)NC12CC3CC(CC(C3)C1)C2, which IC50 [3] is on record?
Its IC50 is 1 nM.

Which solubility [1] does the source give for CCCCOC(=O)CCCCCCCCCCCNC(=O)NC12CC3CC(CC(C3)C1)C2 here?
Its solubility is 5 µg/mL (≈ 11.1 µM).

And the solubility [2]?
The solubility was 25000 µg/mL (≈ 55700 µM).

What about the Activity (Cocaine esterase) of the same compound?
The Activity was 39%.

What about the AUC (Mus musculus [4]) of the same compound?
Its AUC is 96 ng·h/mL.

And the Cmax (Mus musculus [5])?
Its Cmax is 39.5 ng/mL.

And the Activity (Liver carboxylesterase 1)?
Its Activity is 41%.

Which results are given for O=C(NCCCCCCCCCCCC(=O)OC12CC3CC(CC(C3)C1)C2)NC12CC3CC(CC(C3)C1)C2?
IC50 [3]: 1.5 nM; IC50 [6]: 50 nM; IC50 [7]: 230 nM
